The target in data set [1] is T1, Human immunodeficiency virus type 1 reverse transcriptase (Human immunodeficiency virus 1, UniProt Q72547). Put plainly: Inhibition of re-constituted HIV1 reverse transcriptase RNase H domain fragment. Summed up:
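Secondary check using a catalytically active, isolated HIV RNase H domain fragment (reconstituted) with duplex substrate HTS-1.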

The target of data set [2] is T1, Human immunodeficiency virus type 1 reverse transcriptase. Put plainly: Inhibition of polymerase activity of HIV1 reverse transcriptase using poly(rA)-oligo(dT)16 and [3H]-TTP incubated for 20 mins by liquid scintillation spectrometry. In outline:
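Reaction mix: 10 µM [3H]-TTP, 40 nM poly(rA)-oligo(dT)16, 50 mM Tris-HCl pH 7.4 (37°C), 60 mM KCl, 5 mM MgCl2. Started with 10 nM RT; 20 min at 37°C. Quenched in ice-cold 10% TCA with 20 mM sodium pyrophosphate, then glass-fibre filtered and washed with TCA and ethanol. Label incorporation read by liquid scintillation.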

For data set [3] the target is unchanged. Put plainly: Inhibition of RNase H activity of full length recombinant HIV1 reverse transcriptase assessed as reduction in DNA 3'-end cleavage using HTS2 substrate. In outline: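 Recombinant p66/p51 RT heterodimer. Fluorescent RNA/DNA duplex substrate HTS-2 reports DNA 3′-end-directed (polymerase-dependent) cleavage. IC50 is the mean of at least three independent experiments.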

Data set [4] shares this target. Put plainly: Inhibition of RNase H activity of full length recombinant HIV1 reverse transcriptase assessed as reduction in nonspecific internal cleavage using HTS1 substrate. The conditions noted are these: read-out: IC50. In outline: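 Recombinant p66/p51 RT heterodimer. Fluorescent RNA/DNA duplex substrate HTS-1 measures internal cleavage. IC50 is the mean of at least three independent experiments.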

Data set [5] has the same target. Put plainly: Inhibition of RNase H activity of full length recombinant HIV1 reverse transcriptase assessed as reduction in RNA 5'-end directed cleavage using HTS3 substrate.
Data set [6] can be described thus: Toxicity against human HeLa P4/R5 cells. The data set is classed as cell-based.

By IC50 is commonly meant the concentration at which inhibition is half-maximal. The term CC50 denotes the concentration at which the toxic effect on the cells reaches its halfway point. As to `Cn1c(Oc2ccc(-c3ccccc3)cc2)cc(=O)n(O)c1=O`, the half-inhibitory concentration (IC50) was 2.1 µM in data set [1] (read-out: IC50); “Not Active” in data set [2]; 5.3 µM in data set [3] (read-out: IC50); 1.9 µM in data set [4]; 6 µM in data set [5] (read-out: IC50). Besides, the half-maximal cytotoxic concentration (CC50) in data set [6] came to 5 µM.

On to `COc1ccc(-c2cccc(Oc3cc(=O)n(O)c(=O)n3C)c2)cc1`, for which the 50% inhibitory concentration (IC50) was 1.8 µM in data set [1] (read-out: IC50); “Not Active” in data set [2]; 4 µM in data set [3] (read-out: IC50); 0.4 µM in data set [4]; 4.7 µM in data set [5] (read-out: IC50). The same molecule showed a CC50 in data set [6] of 2.5 µM.

With `COc1cc(OC)cc(-c2cccc(Nc3cc(=O)n(O)c(=O)n3C)c2)c1`, the half-maximal inhibitory concentration (IC50) in data set [1] (read-out: IC50) is 1.4 µM; in data set [2], “Not Active”; in data set [3] (read-out: IC50) it was 2.8 µM; in data set [4] it was 0.6 µM; in data set [5] (read-out: IC50) it was 4 µM. Also, the CC50 in data set [6] is 10 µM.

Regarding `Cn1c(Oc2cccc(-c3ccc(C(F)(F)F)cc3)c2)cc(=O)n(O)c1=O`, the IC50 entry was “Not Active” in data set [1]; “Not Active” in data set [2]; “Not Active” in data set [3]; 9.5 µM in data set [4]; “Not Active” in data set [5]. In data set [6], the half-maximal cytotoxic concentration (CC50) is greater than 25 µM.

For `Cn1c(Nc2ccc(-c3ccc(C#N)cc3)cc2)cc(=O)n(O)c1=O`, the IC50 in data set [1] (read-out: IC50) is 1 µM; in data set [2] (read-out: IC50), 3.3 µM; in data set [3] (read-out: IC50) it was 2.6 µM; in data set [4], 1.1 µM; in data set [5] (read-out: IC50), 3.7 µM. Also, the CC50 in data set [6] was determined as 12 µM.

With `Cn1c(Oc2cccc(-c3ccccc3)c2)cc(=O)n(O)c1=O`, the IC50 is 3.9 µM in data set [1] (read-out: IC50); “Not Active” in data set [2]; “Not Active” in data set [3]; 1 µM in data set [4]; 15 µM in data set [5] (read-out: IC50). In data set [6], this molecule gave a CC50 of 3 µM.

For the molecule `COc1ccccc1-c1cccc(Nc2cc(=O)n(O)c(=O)n2C)c1`, the IC50 in data set [1] (read-out: IC50) is 1 µM; in data set [2] (read-out: IC50) it was 6.6 µM; in data set [3] (read-out: IC50), 2.1 µM; in data set [4], 1.2 µM; in data set [5] (read-out: IC50) it was 3.8 µM. Moreover, the midpoint of cytotoxicity in data set [6], the CC50, lay at 6 µM.

For `Cn1c(Oc2ccccc2-c2ccc(C(F)(F)F)cc2)cc(=O)n(O)c1=O`, the IC50 is 5.1 µM in data set [1] (read-out: IC50); “Not Active” in data set [2]; “Not Active” in data set [3]; 3.9 µM in data set [4]; 21 µM in data set [5] (read-out: IC50). Moreover, in data set [6], the CC50 is 6 µM.

For the molecule `COc1ccc(-c2ccc(Oc3cc(=O)n(O)c(=O)n3C)cc2)cc1`, the IC50 in data set [1] (read-out: IC50) is 4.7 µM; in data set [2], “Not Active”; in data set [3] (read-out: IC50) it was 11 µM; in data set [4], 1.6 µM; in data set [5] (read-out: IC50), 12 µM. For the same molecule, the midpoint of cytotoxicity in data set [6], the CC50, lay at 6 µM.

As for `COc1cccc(-c2ccccc2Oc2cc(=O)n(O)c(=O)n2C)c1`, the half-maximal inhibitory concentration (IC50) in data set [1] (read-out: IC50) is 12 µM; in data set [2], “Not Active”; in data set [3], “Not Active”; in data set [4], 5.7 µM; in data set [5], “Not Active”. In data set [6], this molecule had a cytotoxic concentration (CC50) of 6 µM.

Take `Cn1c(Nc2ccc(-c3ccccc3)cc2)cc(=O)n(O)c1=O`: the 50% inhibitory concentration (IC50) was 1.7 µM in data set [1] (read-out: IC50); “Not Active” in data set [2]; 3.5 µM in data set [3] (read-out: IC50); 0.8 µM in data set [4]; 5.1 µM in data set [5] (read-out: IC50). The molecule also showed a CC50 in data set [6] of 6 µM.

Consider `COc1cccc(OC)c1-c1cccc(Nc2cc(=O)n(O)c(=O)n2C)c1`, for which the IC50 in data set [1] (read-out: IC50) was 1.2 µM; in data set [2], “Not Active”; in data set [3] (read-out: IC50), 6.9 µM; in data set [4], 1.9 µM; in data set [5] (read-out: IC50) it was 4.5 µM. Further, the CC50 in data set [6] came to 8 µM.

As to `Cn1c(Nc2ccc(-c3ccc(C(F)(F)F)cc3)cc2)cc(=O)n(O)c1=O`, the half-maximal inhibitory concentration (IC50) in data set [1] (read-out: IC50) was 2.2 µM; in data set [2], “Not Active”; in data set [3] (read-out: IC50), 8.9 µM; in data set [4], 3.6 µM; in data set [5] (read-out: IC50), 6.6 µM. Besides, in data set [6], the midpoint of cytotoxicity, the CC50, lay at 10 µM.

Source of the values: ChEMBL document CHEMBL4428027, “3-Hydroxypyrimidine-2,4-diones as Selective Active Site Inhibitors of HIV Reverse Transcriptase-Associated RNase H: Design, Synthesis, and Biochemical Evaluations” (J Med Chem, 2016).
